Hits are enriched below; roughly 2.1% of the tested compounds scored in any of these assays.
FGF22 binding – binders of recombinant human FGF22 by thermal shift; Q9HCT0; SYPRO orange fluorescence; percent of sucrose octasulfate shift, DMSO zero; activity (Tm shift, normalised), % at 9.99 µM; 340,000 tested, 1.5% active; AID 651658;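 active means mean Tm shift, scaled 0 neutral to 100 positive control, at about 1.3% or above, every replicate too, limit read from the data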
Target sequence (Q9HCT0 whole entry, looked up): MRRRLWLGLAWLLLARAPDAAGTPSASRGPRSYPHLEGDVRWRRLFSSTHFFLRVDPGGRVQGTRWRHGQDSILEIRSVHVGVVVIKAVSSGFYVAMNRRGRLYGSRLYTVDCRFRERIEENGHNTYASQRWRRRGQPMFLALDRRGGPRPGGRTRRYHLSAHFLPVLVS
FN deposit inh – fibronectin deposition inhibition; AH1F fibroblasts, Alexa488-fibronectin deposition fluorescence, overnight; inhibition, % at 12.6 µM; AID 743247; 350,000 tested, 0.086% active;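 active means mean inhibition across replicates of 30% or more, regardless of how many single replicates reach that level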;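 further: positive control wells lacked labelled fibronectin entirely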
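Assay system: AH1F fibroblasts / Quantity: 10000 cells per well / Medium: DMEM plus 2% serum, read in PBS / Reagent: labelled fibronectin 24 nM / Dosing: single dose, pinned / Times: 1 h cell attachment, overnight exposure to compound and label / Signal: fluorescence, ex 485 nm, em 525 nm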
PDI turbidity – blocks human protein disulfide isomerase activity. P07237. PDI insulin aggregation turbidity, A650, 90 min. inhibition, % at 10 µM. 350,000 tested, 0.052% active. AID 588391;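 active means mean inhibition across replicates of 30% or more, whatever share of single replicates reach that level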
ERp5 inh – inhibitors of human ERp5; ERp5 insulin aggregation, absorbance 650 nm, 90 min; 350,000 tested, 0.05% active; Q15084; AID 651711; inhibition, % at 9.99 µM;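 active means mean replicate inhibition above about 25%, with every replicate also reaching it, limit read from the data, passing the limit was not always enough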
Target sequence (Q15084 whole entry, looked up): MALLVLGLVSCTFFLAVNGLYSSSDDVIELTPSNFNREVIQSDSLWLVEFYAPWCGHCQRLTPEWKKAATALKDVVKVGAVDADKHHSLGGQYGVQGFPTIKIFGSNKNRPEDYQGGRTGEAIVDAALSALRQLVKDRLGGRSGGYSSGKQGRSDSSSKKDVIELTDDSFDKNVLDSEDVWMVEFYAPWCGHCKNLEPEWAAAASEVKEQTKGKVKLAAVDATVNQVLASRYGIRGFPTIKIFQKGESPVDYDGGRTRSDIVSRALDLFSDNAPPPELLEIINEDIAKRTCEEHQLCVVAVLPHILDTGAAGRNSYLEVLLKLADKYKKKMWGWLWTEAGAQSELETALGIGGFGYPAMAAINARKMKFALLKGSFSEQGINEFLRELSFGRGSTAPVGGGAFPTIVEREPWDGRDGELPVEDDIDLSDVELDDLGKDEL
ARNT-TACC3 inh – ARNT/TACC3 interaction disruption; 390,000 tested, 0.66% active; inhibition, % at 9.99 µM; AlphaScreen His-ARNT PAS-B/GST-TACC3 binding, luminescence; TACC3 fragment carries E629A point mutation;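 active means mean inhibition of replicates at least 50% and at least half of replicates each reaching 50%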;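 further: 0% = complete ARNT plus TACC3 wells and 100% = ARNT alone without TACC3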
MLL AF4-AF9 inh – MLL-AF4/AF9 protein interaction inhibition; P42568; AlphaScreen, biotin-AF4 peptide binding to FLAG-AF9; inhibition, % at 10 µM; 350,000 tested, 0.47% active;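 active means every replicate reaching a set inhibition limit, whatever the replicate mean, cut at about 25% in these data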;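 further: 0% = plate neutral control median and 100% = total signal loss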
AlphaScreen ctr – interferes with AlphaScreen signal, flagging false ARNT-TACC3 hits; shares compounds with ARNT-TACC3 inh; His-ARNT PASB-GST AlphaScreen artifact counter-screen, luminescence; AC50, µM (highest dose often 68 µM), for inactives: top-dose activity change, negative = signal decrease; 1,200 tested, 50% active; AID 651705;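 active means every separate test run was called active for a drop in luminescence, with AC50 within twice the top valid dose, actives reach about 71 µM in these data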
* marks the source's active call; other numbers are inactive results; · = no result shown; + = active, no number; [ ] = dose if it differs, or a comment.

SMILES | FGF22 binding | FN deposit inh | PDI turbidity | ERp5 inh | ARNT-TACC3 inh | MLL AF4-AF9 inh | AlphaScreen ctr
c1ccc(CCNc2nc(-c3ccccn3)nnc2-c2ccccc2)cc1 | · | · | · | · | · | · | 2.5µM*
C[C@@H]1CN([C@H](C)CO)C(=O)c2cc(NC(=O)c3ccncc3)ccc2O[C@@H](C)CCCCO[C@@H]1CN(C)S(=O)(=O)c1ccccc1 | · | 12 | · | 5 | 0 | 0 | ·
CCS(=O)(=O)Nc1ccc2c(c1)C(=O)N(C)[C@H]1CC[C@@H](CC(=O)N[C@@H]3CCN(Cc4ccccc4)C3)O[C@@H]1CO2 | · | -10 | · | · | · | -3 | ·
CCc1c(C)sc(NC(=O)C2CC(c3c(F)cccc3Cl)=NO2)c1C#N (stereo not given) | 0 | 5 | 4 | 2 | + | 0 | 3%
N/C(=N\OC(=O)CCc1ccccc1)c1ccc(Br)cc1 | 0 | · | 3 | -3 | -6 | 2 | ·
O=C(NC[C@@H]1CC[C@@H]2[C@@H](CN2C(=O)C2CCOCC2)O1)c1cccnc1 | · | · | · | -7 | · | -3 | ·
CO[C@H]1CN(C)C(=O)c2ccc(NC(=O)C3CCCC3)cc2OC[C@@H](C)N(CC2CC2)C[C@@H]1C | 0 | 0 | · | -3 | -5 | 1 | ·
CC(=O)NC(C)c1cc(Cl)c2cccnc2c1O (stereo not given) | 45* | 1 | -1 | 2 | 52* | 4 | 36µM*
O=C(N[C@H]1CC[C@H](CCn2cc(-c3ccccn3)nn2)O[C@@H]1CO)c1cccnc1 | 0 | · | · | -7 | 83* | 0 | 33µM*
CCC(=O)N(C)C[C@@H]1Oc2ncc(C#CC(C)(C)O)cc2C(=O)N([C@H](C)CO)C[C@H]1C | 0 | 1 | · | 7 | -6 | -3 | ·
Cc1ccc(S(=O)(=O)N(C)C[C@@H]2Oc3c(NC(=O)c4ccncc4)cccc3C(=O)N([C@H](C)CO)C[C@@H]2C)cc1 | 0 | · | · | 4 | 0 | -4 | ·
O=C(O)c1c[nH]c2c([N+](=O)[O-])cccc2c1=O | · | 10 | 3 | -3 | 49* | -1 | -5%
CCS(=O)(=O)N1CC2(C1)[C@@H](c1ccccc1)[C@@H](CO)N2CCC(F)(F)F | 0 | · | · | -1 | · | -2 | ·
CCc1nnc(NS(=O)(=O)c2ccc(N=Cc3c(C)[nH]n(-c4ccc(Cl)cc4)c3=O)cc2)s1 | · | -4 | 22 | · | 23 | · | ·
O=C(NCc1ccccc1)c1cc(-c2ccccc2)on1 | · | · | · | · | · | · | -2%[38 µM]
O=C(CN1CC(=O)Oc2ccccc21)NCc1ccco1 | · | · | -6 | · | 61* | · | 19µM*
C[C@H](CO)N1C[C@H](C)[C@H](CN(C)C(=O)c2cccc(F)c2)Oc2cc(-c3ccncc3)ccc2S1(=O)=O | 0 | -1 | · | -2 | · | 1 | ·
O=C(CSc1ccc(-c2ccccn2)nn1)c1ccccc1 | 0 | -1 | 1 | 3 | 75* | 3 | 15µM*
CO[C@@H]1CN(C)C(=O)c2ccc(NC(=O)Cc3ccccc3)cc2OC[C@@H](C)NC[C@@H]1C | 0 | -14 | · | -3 | -1 | -1 | ·
O=C(CNS(=O)(=O)c1ccc([N+](=O)[O-])cc1)N/N=C/c1ccc(O)cc1O | 0 | 9 | -2 | 6 | 63* | -2 | -13%
Cc1ccc(C)c(S(=O)(=O)N2CCCOC2CNC(=O)C(=O)NCCCn2ccnc2)c1 (stereo not given) | · | 3 | 22 | · | 56* | · | -7%
NC(Cc1ccc(C(F)(F)F)cc1)c1csc(Nc2cc(Oc3ccccc3)ncn2)n1 (stereo not given) | -1 | -6 | -48 | 7 | · | 2 | ·
CN1C[C@@H]2[C@H](c3ccccc31)[C@H](CO)N2C(=O)Nc1cccc(F)c1 | 0 | · | · | 3 | -6 | -2 | ·
O=C(CSc1nnc(-c2ccccn2)o1)Nc1ccccc1C(F)(F)F | 0 | 3 | -5 | 4 | 55* | 0 | -12%
O=C(C[C@@H]1CC[C@H](NC(=O)CN2CCOCC2)[C@H](CO)O1)NCCc1ccncc1 | 0 | 5 | · | 0 | 57* | 0 | 6%[38 µM]
SMILES | FGF22 binding | FN deposit inh | PDI turbidity | ERp5 inh | ARNT-TACC3 inh | MLL AF4-AF9 inh | AlphaScreen ctr
CCOC(=O)N1CCN(Cc2nc(N)nc(Nc3ccc(OC)cc3)n2)CC1 | 0 | · | 1 | -2 | 15 | 1 | ·
CNC(=O)C1CC(=O)N(CCc2ccc(OC)cc2)C(=Nc2ccc(OC)cc2)S1 (stereo not given) | · | -5 | 2 | · | -4 | · | ·
Cc1cccc(S(=O)(=O)N[C@@H]2CC[C@@H](CCn3cc(-c4ccccn4)nn3)O[C@@H]2CO)c1 | 0 | -12 | · | -6 | 98* | 1 | -36%[38 µM]
CCO/C=C1/C(=O)N(Cc2ccccc2)C(=O)c2ccccc21 | 0 | -11 | 5 | 0 | 25* | 5 | 0%
Oc1ccc(CNC2Cc3ccccc3C2)c2cccnc12 | · | · | · | · | · | · | 2.4µM*
COc1ccc2cc1Oc1ccc(cc1)C[C@H]1c3cc(c(OC)cc3CCN1C)Oc1c(OC)c(OC)cc3c1[C@@H](C2)N(C)CC3 | 0 | -4 | 1 | 4 | 30* | 1 | -21%
Cc1noc(C)c1NC(=O)N(C)C[C@@H]1Oc2ccc(NC(=O)C3CCCCC3)cc2C(=O)N([C@H](C)CO)C[C@@H]1C | 0 | · | · | 5 | -12 | -4 | ·
COc1ccc2c3c([nH]c2c1)[C@H](CO)N(C(C)=O)CC31CN(C(=O)c2cccc(F)c2)C1 | · | · | · | · | · | 0 | ·
O=C(CSC1=NNC(c2ccccn2)S1)Nc1ccccc1 (stereo not given) | 0 | 7 | 4 | -9 | 58* | -1 | 6.4µM*
CCOc1ccc(Nc2cc3n(c(=O)n2)CCc2cc(OC)c(OC)cc2-3)cc1 | 0 | 15 | -13 | 1 | 43* | 4 | -16%
OCCCNc1nc(-c2ccccn2)nnc1-c1ccccc1 | · | · | · | · | · | · | 1.2µM*
O=C(NCCCn1ccnc1)C(=O)NCC(c1ccco1)N1CCN(c2ccc(F)cc2)CC1 (stereo not given) | 0 | -13 | 5 | -5 | 59* | -18 | -15%
COc1ccc(NC(=O)N(C)C[C@H]2OCCCC[C@@H](C)Oc3ccc(NS(=O)(=O)c4c(C)noc4C)cc3C(=O)N([C@@H](C)CO)C[C@H]2C)cc1 | 0 | · | · | · | -1 | · | ·
O=C(CNCc1ccccn1)Nc1cc(C(F)(F)F)ccc1N1CCOCC1 | 0 | -1 | -6 | 4 | 58* | 0 | -19%
C[C@H](CO)N1C[C@H](C)[C@@H](CN(C)C(=O)Cc2ccccc2)Oc2cc(C#CC3(O)CCCC3)ccc2S1(=O)=O | 0 | · | · | 5 | -3 | 2 | ·

Screens as filed in PubChem BioAssay.
